According to ChEMBL document CHEMBL3243962, “Antileukemic activity of derivatives of 1,2-dimethyl-3,4-bis(hydroxymethyl)-5-phenylpyrrole bis(N-methylcarbamate)” (J Med Chem, 1979):

Tests used:
[1] = test system: Mus musculus; test: Toxicity in mouse P388 cells allografted CD2F1 mouse assessed as mouse survival at 40 mg/kg, ip of total 9 doses starting 24 hrs post tumor inoculation measured on day 5 of inoculation relative to control; assay type: organism-based; parameters: dose 40 mg/kg, route intraperitoneal; settings: in vivo
Summary of the method: (§1)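 Male CD2F1 mice bearing ip P388 leukemia (6×10^6 cells) were dosed ip with nine daily doses in distilled water–Tween 80 suspension, starting 24 h after inoculation. Survivors per group of 6 were counted on day 5, i.e. 4 days after the first dose. Body-weight change of treated minus control mice was also recorded.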

[2] = test system: Mus musculus; test: Toxicity in mouse P388 cells allografted CD2F1 mouse assessed as body weight loss at 40 mg/kg, ip of total 9 doses starting 24 hrs post tumor inoculation measured on day 5 of inoculation relative to control; assay type: organism-based; parameters: dose 40 mg/kg, route intraperitoneal; settings: in vivo
Summary of the method: (§2)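 Male CD2F1 mice inoculated ip with 6×10^6 P388 leukemia cells. Compounds given ip as distilled water–Tween 80 suspension, nine daily doses starting 24 h after inoculation; six mice per dose group. Treated-minus-control body-weight change (T − C) and toxicity-day survivors recorded on day 5 (4 days after first dose).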

[3] = test system: P388; test: Antitumor activity against mouse P388 cells allografted in CD2F1 mouse assessed as increase in mouse survival at 80 mg/kg, ip of total 9 doses starting 24 hrs post tumor inoculation measured on day 5 of inoculation relative to control; assay type: functional; settings: route intraperitoneal
Summary of the method: (§3)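 Male CD2F1 mice inoculated ip with 6×10^6 P388 leukemia cells. Dosing was ip as a suspension in distilled water–Tween 80, nine daily doses starting 24 h after inoculation. Activity was read as median survival time of treated vs control mice (% T/C); % T/C ≥ 120 was considered significant. Groups were 6 mice.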

[4] = test system: P388; test: Antitumor activity against mouse P388 cells allografted in CD2F1 mouse assessed as increase in mouse survival at 5 mg/kg, ip of total 9 doses starting 24 hrs post tumor inoculation measured on day 5 of inoculation relative to control; assay type: functional; settings: route intraperitoneal; summary of the method: as §3
[5] = test system: Mus musculus; test: Toxicity in mouse P388 cells allografted CD2F1 mouse assessed as body weight loss at 10 mg/kg, ip of total 9 doses starting 24 hrs post tumor inoculation measured on day 5 of inoculation relative to control; assay type: organism-based; parameters: dose 10 mg/kg, route intraperitoneal; settings: in vivo; summary of the method: as §2
[6] = test system: Mus musculus; test: Toxicity in mouse P388 cells allografted CD2F1 mouse assessed as body weight loss at 20 mg/kg, ip of total 9 doses starting 24 hrs post tumor inoculation measured on day 5 of inoculation relative to control; assay type: organism-based; parameters: dose 20 mg/kg, route intraperitoneal; settings: in vivo; summary of the method: as §2
[7] = test system: Mus musculus; test: Toxicity in mouse P388 cells allografted CD2F1 mouse assessed as mouse survival at 5 mg/kg, ip of total 9 doses starting 24 hrs post tumor inoculation measured on day 5 of inoculation relative to control; assay type: organism-based; parameters: dose 5 mg/kg, route intraperitoneal; settings: in vivo; summary of the method: as §1
[8] = test system: Mus musculus; test: Toxicity in mouse P388 cells allografted CD2F1 mouse assessed as body weight loss at 80 mg/kg, ip of total 9 doses starting 24 hrs post tumor inoculation measured on day 5 of inoculation relative to control; assay type: organism-based; parameters: dose 80 mg/kg, route intraperitoneal; settings: in vivo; summary of the method: as §2
[9] = test system: P388; test: Antitumor activity against mouse P388 cells allografted in CD2F1 mouse assessed as increase in mouse survival at 40 mg/kg, ip of total 9 doses starting 24 hrs post tumor inoculation measured on day 5 of inoculation relative to control; assay type: functional; settings: route intraperitoneal; summary of the method: as §3
[10] = test system: P388; test: Antitumor activity against mouse P388 cells allografted in CD2F1 mouse assessed as increase in mouse survival at 10 mg/kg, ip of total 9 doses starting 24 hrs post tumor inoculation measured on day 5 of inoculation relative to control; assay type: functional; settings: route intraperitoneal; summary of the method: as §3
[11] = test system: Mus musculus; test: Toxicity in mouse P388 cells allografted CD2F1 mouse assessed as mouse survival at 80 mg/kg, ip of total 9 doses starting 24 hrs post tumor inoculation measured on day 5 of inoculation relative to control; assay type: organism-based; parameters: dose 80 mg/kg, route intraperitoneal; settings: in vivo; summary of the method: as §1
[12] = test system: Mus musculus; test: Toxicity in mouse P388 cells allografted CD2F1 mouse assessed as mouse survival at 10 mg/kg, ip of total 9 doses starting 24 hrs post tumor inoculation measured on day 5 of inoculation relative to control; assay type: organism-based; parameters: dose 10 mg/kg, route intraperitoneal; settings: in vivo; summary of the method: as §1
[13] = test system: Mus musculus; test: Toxicity in mouse P388 cells allografted CD2F1 mouse assessed as body weight loss at 5 mg/kg, ip of total 9 doses starting 24 hrs post tumor inoculation measured on day 5 of inoculation relative to control; assay type: organism-based; parameters: dose 5 mg/kg, route intraperitoneal; settings: in vivo; summary of the method: as §2
[14] = test system: Mus musculus; test: Toxicity in mouse P388 cells allografted CD2F1 mouse assessed as mouse survival at 20 mg/kg, ip of total 9 doses starting 24 hrs post tumor inoculation measured on day 5 of inoculation relative to control; assay type: organism-based; parameters: dose 20 mg/kg, route intraperitoneal; settings: in vivo; summary of the method: as §1
[15] = test system: P388; test: Antitumor activity against mouse P388 cells allografted in CD2F1 mouse assessed as increase in mouse survival at 20 mg/kg, ip of total 9 doses starting 24 hrs post tumor inoculation measured on day 5 of inoculation relative to control; assay type: functional; settings: route intraperitoneal; summary of the method: as §3
[16] = test system: Mus musculus; test: Toxicity in mouse P388 cells allografted CD2F1 mouse assessed as body weight loss at 200 mg/kg, ip of total 9 doses starting 24 hrs post tumor inoculation measured on day 5 of inoculation relative to control; assay type: organism-based; parameters: dose 200 mg/kg, route intraperitoneal; settings: in vivo; summary of the method: as §2
[17] = test system: P388; test: Antitumor activity against mouse P388 cells allografted in CD2F1 mouse assessed as increase in mouse survival at 50 mg/kg, ip of total 9 doses starting 24 hrs post tumor inoculation measured on day 5 of inoculation relative to control; assay type: functional; settings: route intraperitoneal; summary of the method: as §3
[18] = test system: P388; test: Antitumor activity against mouse P388 cells allografted in CD2F1 mouse assessed as increase in mouse survival at 200 mg/kg, ip of total 9 doses starting 24 hrs post tumor inoculation measured on day 5 of inoculation relative to control; assay type: functional; settings: route intraperitoneal; summary of the method: as §3
[19] = test system: Mus musculus; test: Toxicity in mouse P388 cells allografted CD2F1 mouse assessed as body weight loss at 12.5 mg/kg, ip of total 9 doses starting 24 hrs post tumor inoculation measured on day 5 of inoculation relative to control; assay type: organism-based; parameters: dose 12.5 mg/kg, route intraperitoneal; settings: in vivo; summary of the method: as §2
[20] = test system: Mus musculus; test: Toxicity in mouse P388 cells allografted CD2F1 mouse assessed as mouse survival at 50 mg/kg, ip of total 9 doses starting 24 hrs post tumor inoculation measured on day 5 of inoculation relative to control; assay type: organism-based; parameters: dose 50 mg/kg, route intraperitoneal; settings: in vivo; summary of the method: as §1
[21] = test system: Mus musculus; test: Toxicity in mouse P388 cells allografted CD2F1 mouse assessed as mouse survival at 100 mg/kg, ip of total 9 doses starting 24 hrs post tumor inoculation measured on day 5 of inoculation relative to control; assay type: organism-based; parameters: dose 100 mg/kg, route intraperitoneal; settings: in vivo; summary of the method: as §1
[22] = test system: P388; test: Antitumor activity against mouse P388 cells allografted in CD2F1 mouse assessed as increase in mouse survival at 12.5 mg/kg, ip of total 9 doses starting 24 hrs post tumor inoculation measured on day 5 of inoculation relative to control; assay type: functional; settings: route intraperitoneal; summary of the method: as §3
[23] = test system: Mus musculus; test: Toxicity in mouse P388 cells allografted CD2F1 mouse assessed as mouse survival at 25 mg/kg, ip of total 9 doses starting 24 hrs post tumor inoculation measured on day 5 of inoculation relative to control; assay type: organism-based; parameters: dose 25 mg/kg, route intraperitoneal; settings: in vivo; summary of the method: as §1
[24] = test system: P388; test: Antitumor activity against mouse P388 cells allografted in CD2F1 mouse assessed as increase in mouse survival at 100 mg/kg, ip of total 9 doses starting 24 hrs post tumor inoculation measured on day 5 of inoculation relative to control; assay type: functional; settings: route intraperitoneal; summary of the method: as §3
[25] = test system: Mus musculus; test: Toxicity in mouse P388 cells allografted CD2F1 mouse assessed as body weight loss at 50 mg/kg, ip of total 9 doses starting 24 hrs post tumor inoculation measured on day 5 of inoculation relative to control; assay type: organism-based; parameters: dose 50 mg/kg, route intraperitoneal; settings: in vivo; summary of the method: as §2
[26] = test system: Mus musculus; test: Toxicity in mouse P388 cells allografted CD2F1 mouse assessed as body weight loss at 25 mg/kg, ip of total 9 doses starting 24 hrs post tumor inoculation measured on day 5 of inoculation relative to control; assay type: organism-based; parameters: dose 25 mg/kg, route intraperitoneal; settings: in vivo; summary of the method: as §2
[27] = test system: Mus musculus; test: Toxicity in mouse P388 cells allografted CD2F1 mouse assessed as mouse survival at 12.5 mg/kg, ip of total 9 doses starting 24 hrs post tumor inoculation measured on day 5 of inoculation relative to control; assay type: organism-based; parameters: dose 12.5 mg/kg, route intraperitoneal; settings: in vivo; summary of the method: as §1
[28] = test system: Mus musculus; test: Toxicity in mouse P388 cells allografted CD2F1 mouse assessed as mouse survival at 200 mg/kg, ip of total 9 doses starting 24 hrs post tumor inoculation measured on day 5 of inoculation relative to control; assay type: organism-based; parameters: dose 200 mg/kg, route intraperitoneal; settings: in vivo; summary of the method: as §1
[29] = test system: P388; test: Antitumor activity against mouse P388 cells allografted in CD2F1 mouse assessed as increase in mouse survival at 25 mg/kg, ip of total 9 doses starting 24 hrs post tumor inoculation measured on day 5 of inoculation relative to control; assay type: functional; settings: route intraperitoneal; summary of the method: as §3
[30] = test system: Mus musculus; test: Toxicity in mouse P388 cells allografted CD2F1 mouse assessed as body weight loss at 100 mg/kg, ip of total 9 doses starting 24 hrs post tumor inoculation measured on day 5 of inoculation relative to control; assay type: organism-based; parameters: dose 100 mg/kg, route intraperitoneal; settings: in vivo; summary of the method: as §2

Structure (SMILES): CNC(=O)OCc1c(COC(=O)NC)c(-c2ccc(S(=O)(=O)c3ccccc3)cc2)n(C)c1C
- Activity [1]: Non-toxic
- Activity [2]: 3.1 g
- T/C [3]: 153%
- T/C [4]: 137%
- Activity [5]: 0.9 g
- Activity [6]: 1.9 g
- Activity [7]: Non-toxic
- Activity [8]: 3.6 g
- T/C [9]: 153%
- T/C [10]: 136%
- Activity [11]: Non-toxic
- Activity [12]: Non-toxic
- Activity [13]: 1.3 g
- Activity [14]: Non-toxic
- T/C [15]: 146%

Structure (SMILES): CNC(=O)OCc1c(COC(=O)NC)c(-c2ccc(S(C)(=O)=O)cc2)n(C)c1C
- Activity [16]: 3.7 g
- T/C [17]: 162%
- T/C [18]: 198%
- Activity [19]: 0.4 g
- Activity [20]: Non-toxic
- Activity [21]: Non-toxic
- T/C [22]: 136%
- Activity [23]: Non-toxic
- T/C [24]: 180%
- Activity [25]: 1.1 g
- Activity [26]: 0.8 g
- Activity [27]: Non-toxic
- Activity [28]: Non-toxic
- T/C [29]: 144%
- Activity [30]: 2.1 g
